Results from ChEMBL document CHEMBL4665666, “Discovery and characterization of trypanocidal cysteine protease inhibitors from the 'malaria box'” (Eur J Med Chem, 2019).
Activity calls are given as the source filed them. The rule behind the calls is not given here.

Legend:
[1] = target: Cruzipain (Trypanosoma cruzi) (UniProt P25779); assay: Inhibition of recombinant Trypanosoma cruzi cruzain at 100 uM preincubated for 10 mins in presence of 0.1% Triton X-100 relative to control
Method in brief: (§1)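 To test detergent sensitivity, cruzain was pre-incubated 10 min at room temperature with compound with no Triton X-100, 0.01% or 0.1% Triton X-100. Cleavage of Z-FR-AMC was then followed at pH 5.5 in acetate buffer. Percent inhibition was compared across detergent levels.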

cathepsin B = cathepsin B (Rattus norvegicus, UniProt P00787); assay: Inhibition of rat cathepsin B at 100 uM using Z-FR-AMC as substrate preincubated for 5 mins followed by substrate addition and measured after 15 mins by microplate reader based assay relative to control; details: probe Z-FR-AMC
Sequence of cathepsin B (P00787 whole entry): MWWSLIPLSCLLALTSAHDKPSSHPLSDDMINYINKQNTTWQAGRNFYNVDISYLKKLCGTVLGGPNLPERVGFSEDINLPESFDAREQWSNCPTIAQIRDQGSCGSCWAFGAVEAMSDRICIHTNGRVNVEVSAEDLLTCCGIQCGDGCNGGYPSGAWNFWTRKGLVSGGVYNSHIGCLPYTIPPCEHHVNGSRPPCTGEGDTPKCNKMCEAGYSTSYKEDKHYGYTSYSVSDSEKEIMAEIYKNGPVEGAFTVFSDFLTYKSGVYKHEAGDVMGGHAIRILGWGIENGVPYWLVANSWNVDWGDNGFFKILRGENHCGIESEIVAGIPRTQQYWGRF

Trypanosoma cruzi = assay: Trypanocidal activity against Trypanosoma cruzi Y strain trypomastigotes infected in C57BL/6 mouse peritoneal macrophage assessed as reduction in number of trypomastigotes release at 50 uM and measured after day 3 to day 11 post-infection by Neubauer chamber method; format: functional, organism-based; details: time 11.0 day
Method in brief: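 Thioglycolate-elicited peritoneal macrophages from female C57BL/6 mice, 2 × 10^5/well, infected 2 h at 37°C with Y strain trypomastigotes at 5:1 (parasite:cell) and washed. They were then held with compound (3.125–50 µM) or IFN-γ 100 ng/mL. Trypomastigotes released into the supernatant were counted in a Neubauer chamber at several days after infection. Three independent experiments, each in triplicate.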

[2] = target: Rhodesain (Trypanosoma brucei rhodesiense) (UniProt Q95PM0); assay: Inhibition of recombinant Trypanosoma brucei rhodesain expressed in Pichia pastoris at 300 uM using Z-FR-AMC as substrate preincubated for 10 mins followed by substrate addition and measured at 12 sec interval for 5 mins by fluorimetric analysis relative to control; details: time 15.0 min
Sequence of Rhodesain (Trypanosoma brucei rhodesiense) (Q95PM0 1-450): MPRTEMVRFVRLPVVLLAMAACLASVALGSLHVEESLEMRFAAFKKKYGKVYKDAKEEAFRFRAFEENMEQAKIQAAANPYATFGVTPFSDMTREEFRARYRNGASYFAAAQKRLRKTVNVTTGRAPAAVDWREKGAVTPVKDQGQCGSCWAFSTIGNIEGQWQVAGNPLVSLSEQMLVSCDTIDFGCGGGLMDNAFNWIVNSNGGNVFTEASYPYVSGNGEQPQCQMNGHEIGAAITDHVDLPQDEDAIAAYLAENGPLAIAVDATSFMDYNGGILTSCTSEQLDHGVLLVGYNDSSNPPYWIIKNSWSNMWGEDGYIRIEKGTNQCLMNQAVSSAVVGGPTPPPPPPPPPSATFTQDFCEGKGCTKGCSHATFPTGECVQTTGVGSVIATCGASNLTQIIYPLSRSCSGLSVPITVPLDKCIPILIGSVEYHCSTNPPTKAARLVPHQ
Method in brief: (§2)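 Run with no pre-incubation or with 10 min enzyme-compound pre-incubation. Fluorescence read at 340/440 nm. Concentration was set by solubility under assay conditions. Inhibition is against DMSO, with E-64 as positive control; triplicate.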

[3] = target: Cruzipain (Trypanosoma cruzi) (UniProt P25779); assay: Inhibition of recombinant Trypanosoma cruzi cruzain at 300 uM using Z-FR-AMC as substrate preincubated for 10 mins followed by substrate addition and measured at 12 sec interval for 5 mins by fluorimetric analysis relative to control; details: time 15.0 min
Method in brief: (§3)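 Recombinant rhodesain or cruzain (1 nM) in 0.1 M sodium acetate pH 5.5, 0.01% Triton X-100, 1 mM β-mercaptoethanol. Compound at a single concentration, either without or after 10 min enzyme pre-incubation. Z-FR-AMC 2.5 µM, read at 340/440 nm every 12 s for 5 min. Inhibition is relative to DMSO, with E-64 as positive control. Done in duplicate (primary screen) or triplicate.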

[4] = target: Cruzipain (Trypanosoma cruzi) (UniProt P25779); assay: Inhibition of recombinant Trypanosoma cruzi cruzain at 100 uM preincubated for 10 mins in absence of Triton X-100 relative to control; method in brief: as §1
[5] = target: Rhodesain (Trypanosoma brucei rhodesiense) (UniProt Q95PM0); assay: Inhibition of recombinant Trypanosoma brucei rhodesain expressed in Pichia pastoris at 300 uM using Z-FR-AMC as substrate and measured at 12 sec interval for 5 mins without preincubation by fluorimetric analysis relative to control; method in brief: as §2
cathepsin S [6] = target: T1, cathepsin S (Homo sapiens, UniProt P25774); assay: Inhibition of recombinant human cathepsin S expressed in Escherichia coli at 100 uM using Z-VVR-AMC as substrate preincubated for 10 mins followed by substrate addition and measured after 15 mins by microplate reader based assay relative to control; details: probe Z-VVR-AMC, in the assay text read “preincubated for 5 mins” for “preincubated for 10 mins”, time 20 min
T1 sequence (P25774 whole entry): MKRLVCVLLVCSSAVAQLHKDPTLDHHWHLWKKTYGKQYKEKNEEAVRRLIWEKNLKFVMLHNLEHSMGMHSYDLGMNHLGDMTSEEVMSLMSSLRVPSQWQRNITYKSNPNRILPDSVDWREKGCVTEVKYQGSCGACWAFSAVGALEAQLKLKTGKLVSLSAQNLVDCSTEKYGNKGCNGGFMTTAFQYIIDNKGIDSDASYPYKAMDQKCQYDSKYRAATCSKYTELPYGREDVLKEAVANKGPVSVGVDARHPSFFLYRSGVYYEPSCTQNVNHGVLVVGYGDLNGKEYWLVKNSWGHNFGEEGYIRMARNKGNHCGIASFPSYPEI
Method in brief: (§4)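 Run with or without 5 min compound–enzyme pre-incubation. AMC fluorescence at 380/460 nm over 15 min. Inhibition relative to DMSO (2% final); E64 1 µM as positive control. Two independent experiments, each in triplicate.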

[7] = target: Cruzipain (Trypanosoma cruzi) (UniProt P25779); assay: Inhibition of recombinant Trypanosoma cruzi cruzain at 10 uM using Z-FR-AMC as substrate and measured at 12 sec interval for 5 mins without preincubation by fluorimetric analysis relative to control; method in brief: as §3
[8] = target: Cruzipain (Trypanosoma cruzi) (UniProt P25779); assay: Inhibition of recombinant Trypanosoma cruzi cruzain at 300 uM using Z-FR-AMC as substrate and measured at 12 sec interval for 5 mins without preincubation by fluorimetric analysis relative to control; method in brief: as §3
[9] = target: Cruzipain (Trypanosoma cruzi) (UniProt P25779); assay: Inhibition of recombinant Trypanosoma cruzi cruzain at 10 uM using Z-FR-AMC as substrate preincubated for 10 mins followed by substrate addition and measured at 12 sec interval for 5 mins by fluorimetric analysis relative to control; details: time 15.0 min; method in brief: as §3
[10] = target: Rhodesain (Trypanosoma brucei rhodesiense) (UniProt Q95PM0); assay: Inhibition of recombinant Trypanosoma brucei rhodesain expressed in Pichia pastoris at 10 uM using Z-FR-AMC as substrate and measured at 12 sec interval for 5 mins without preincubation by fluorimetric analysis relative to control; method in brief: as §3
[11] = target: Cruzipain (Trypanosoma cruzi) (UniProt P25779); assay: Inhibition of recombinant Trypanosoma cruzi cruzain at 100 uM preincubated with enzyme for 5 mins followed by substrate addition in absence of BSA relative to control
Method in brief: (§5)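 For BSA sensitivity, compound was held 5 min with BSA (2 mg/mL in 0.001% Triton X-100), then 5 min with 1 nM cruzain, before substrate was added and activity monitored. Parallel runs omitted BSA under otherwise identical conditions.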

[12] = target: Cruzipain (Trypanosoma cruzi) (UniProt P25779); assay: Inhibition of recombinant Trypanosoma cruzi cruzain at 5 uM using Z-FR-AMC as substrate and measured at 12 sec interval for 5 mins without preincubation by fluorimetric analysis relative to control
Method in brief: as §3, with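 “pre-incubation.” for “pre-incubation. Z-FR-AMC 2.5 µM, read at 340/440 nm every 12 s for 5 min.”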

Cruzipain = Cruzipain (Trypanosoma cruzi, UniProt P25779); assay: Inhibition of recombinant Trypanosoma cruzi cruzain using Z-FR-AMC as substrate and measured at 12 sec interval for 5 mins without preincubation by fluorimetric analysis
Sequence of Cruzipain (P25779 whole entry): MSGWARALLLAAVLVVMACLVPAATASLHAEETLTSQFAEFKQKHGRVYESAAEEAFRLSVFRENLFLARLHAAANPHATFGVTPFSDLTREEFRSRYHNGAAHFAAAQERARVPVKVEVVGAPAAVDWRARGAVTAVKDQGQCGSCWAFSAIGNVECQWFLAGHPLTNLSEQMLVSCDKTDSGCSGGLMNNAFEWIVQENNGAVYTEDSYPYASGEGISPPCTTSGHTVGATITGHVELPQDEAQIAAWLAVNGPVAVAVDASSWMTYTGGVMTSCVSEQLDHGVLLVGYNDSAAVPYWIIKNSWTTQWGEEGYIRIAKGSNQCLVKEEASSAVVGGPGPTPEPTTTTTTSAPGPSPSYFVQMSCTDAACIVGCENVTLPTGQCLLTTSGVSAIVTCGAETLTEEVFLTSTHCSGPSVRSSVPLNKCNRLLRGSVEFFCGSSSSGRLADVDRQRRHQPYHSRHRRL
Method in brief: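 Cruzain (recombinant, 1 nM) in 0.1 M sodium acetate pH 5.5 with 0.01% Triton X-100 and 1 mM β-mercaptoethanol; Z-FR-AMC 2.5 µM, read at 340/440 nm every 12 s for 5 min, with or without 10 min enzyme–compound pre-incubation. […] For mechanism and Ki, 0.3–20.0 µM substrate and five inhibitor levels were used, with Lineweaver-Burk plots.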

cathepsin S [13] = target: T1, cathepsin S; assay: Inhibition of recombinant human cathepsin S expressed in Escherichia coli at 100 uM using Z-VVR-AMC as substrate and measured after 15 mins without preincubation by microplate reader based assay relative to control; details: probe Z-VVR-AMC; method in brief: as §4
[14] = target: Rhodesain (Trypanosoma brucei rhodesiense) (UniProt Q95PM0); assay: Inhibition of recombinant Trypanosoma brucei rhodesain expressed in Pichia pastoris at 5 uM using Z-FR-AMC as substrate and measured at 12 sec interval for 5 mins without preincubation by fluorimetric analysis relative to control
Method in brief: as §3, with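 “pre-incubation.” for “pre-incubation. Z-FR-AMC 2.5 µM, read at 340/440 nm every 12 s for 5 min.”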

[15] = test system: Trypanosoma brucei rhodesiense; assay: Trypanocidal activity against Trypanosoma brucei rhodesiense STI B900 assessed as reduction in parasite viability; format: functional, organism-based
[16] = target: Rhodesain (Trypanosoma brucei rhodesiense) (UniProt Q95PM0); assay: Inhibition of recombinant Trypanosoma brucei rhodesain expressed in Pichia pastoris at 10 uM using Z-FR-AMC as substrate preincubated for 10 mins followed by substrate addition and measured at 12 sec interval for 5 mins by fluorimetric analysis relative to control; details: time 15.0 min; method in brief: as §3
[17] = target: Cruzipain (Trypanosoma cruzi) (UniProt P25779); assay: Inhibition of recombinant Trypanosoma cruzi cruzain at 100 uM preincubated with BSA for 5 mins followed by incubation with enzyme for 5 mins followed by substrate addition relative to control; details: time 10.0 min; method in brief: as §5

Sequence of Cruzipain (Trypanosoma cruzi) (P25779 123-467 limits assumed): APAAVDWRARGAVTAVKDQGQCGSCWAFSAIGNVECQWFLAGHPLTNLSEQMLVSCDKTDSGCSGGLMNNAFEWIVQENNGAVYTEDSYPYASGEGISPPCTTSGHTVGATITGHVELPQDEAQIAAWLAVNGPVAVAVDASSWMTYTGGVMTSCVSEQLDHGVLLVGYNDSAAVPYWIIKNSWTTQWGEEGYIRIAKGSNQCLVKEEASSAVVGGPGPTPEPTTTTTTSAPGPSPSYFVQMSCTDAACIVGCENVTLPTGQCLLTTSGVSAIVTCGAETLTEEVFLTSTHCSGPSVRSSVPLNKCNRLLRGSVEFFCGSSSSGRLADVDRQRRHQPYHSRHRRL

Cn1c(=O)n(C)c2cc(CNCCNc3ccnc4cc(Cl)ccc34)ccc21
inhibition [1]: 56.4%
inhibition at 0.25 h, 100 µM (cathepsin B): 11.7%
Activity (Trypanosoma cruzi): Active
inhibition [2]: 71%
inhibition [3]: 80%
inhibition [4]: 64.5%
inhibition [5]: 67%
inhibition at 0.25 h, 100 µM (cathepsin S [6]): 8.4%
inhibition [7]: 13%
inhibition [8]: 75%
inhibition [9]: 18%
inhibition [10]: 10%
inhibition [11]: 62.1%
inhibition [12]: 64.9%
IC50 (Cruzipain): 145 µM
inhibition at 0.25 h, 100 µM (cathepsin S [13]): 4.7%
inhibition [14]: 47.7%
IC50 [15]: 0.4 µM
inhibition [16]: 12%
inhibition [17]: 87.8%

Cl.Cl.Clc1cc(Br)ccc1-c1ccc(CNCC2CCNCC2)o1
inhibition [1]: 76.7%
inhibition at 0.25 h, 100 µM (cathepsin B): 3.2%
Activity (Trypanosoma cruzi): Active
inhibition [2]: 75%
inhibition [3]: 84%
inhibition [4]: 96.8%
inhibition [5]: 96%
inhibition at 0.25 h, 100 µM (cathepsin S [6]): 29.8%
inhibition [7]: 25%
inhibition [8]: 78%
inhibition [9]: 15%
inhibition [10]: 10%
inhibition [11]: 86.2%
inhibition [12]: 29.1%
IC50 (Cruzipain): 26 µM
inhibition at 0.25 h, 100 µM (cathepsin S [13]): 27.1%
inhibition [14]: 31.3%
IC50 [15]: 0.1 µM
inhibition [16]: 2%
inhibition [17]: 90.1%
